Assay results taken from PMC7004556 (Cancer Science, 2020).
Marks after values point to notes of the source that are not given here.

What was measured:
[1] = tested on: patients with advanced solid tumors; experiment: Phase I dose escalation: safety and tolerability; type: in vivo, human
Procedure, shortened: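 Patients received a single 1 mg oral dose on cycle 0 day 1, then a washout on days 2-7. Oral once-daily dosing followed in 28-day cycles from day 8-10. Doses were escalated by mTPI design (target DLT rate 25% ± 5%). DLTs were assessed over cycles 0-1 against predefined haematological, non-haematological, calcification and hyperphosphataemia criteria. AEs were coded by MedDRA v20.1 and graded by CTCAE v4.03.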

Phase I pharmacokinetics = type: in vivo, human; conditions: for AUC(0‐t) / C avg / C max / C min / T max / AUC(0‐inf) / CL/F / T 1/2 / Vz/F: oral; for T max: median (range)
Procedure, shortened: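 Plasma was sampled predose in all cycles and after dosing up to cycle 3. Plasma (100 µL) plus IS and 5 mmol/L ammonium hydrogen carbonate underwent solid-phase extraction, with methanol/formic acid elution. Drug in plasma and urine was quantified by LC-MS/MS: ODS column at 40°C, isocratic 40:60 water/acetonitrile-water with 15 mmol/L ammonium hydrogen carbonate, 0.25 mL/minute, positive-mode MRM. Parameters came from non-compartmental analysis.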

FGFR pathway = experiment: Pharmacodynamic markers of FGFR pathway inhibition; type: in vivo, human; conditions: QD
Procedure, shortened: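 Blood was drawn before dosing in cycles 0, 1 and later odd cycles, and after the cycle 0 dose on days 1-4. FGF23 was measured by solid-phase sandwich ELISA (mouse anti-human FGF23 capture, peroxidase-conjugated mouse anti-human FGF23 detection, colorimetric). 1,25-(OH)2-vitamin D was measured by double-antibody RIA (sheep antibody 16-18 h, 125I tracer, cellulose-conjugated donkey anti-sheep IgG, γ-counting). Serum phosphate was also tracked.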

advanced solid tumors = experiment: Antitumor activity by RECIST v1.1 in phase I; type: in vivo, human
Procedure, shortened: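 Tumours assessed by CT and/or MRI per RECIST v1.1 at screening, every 8 weeks from cycle 1 day 1, and at discontinuation. Oral once-daily dosing ran in 28-day cycles. Best overall response was scored in patients with ≥1 RECIST target lesion. The efficacy set covered treated patients with a baseline and ≥1 post-baseline assessment.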

FGFR = conditions: SNU‐16 cells, dose‐dependent; cited from earlier work
[2] = tested on: tumors harboring FGFR abnormalities; conditions: mice with tumors metastasized to the lung; cited from earlier work
[3] = repeated dose QD, 30 mg (n = 2), mean
[4] = repeated dose QD, 60 mg (n = 2), mean
[5] = repeated dose QD, 100 mg (n = 3), mean ± SD
[6] = repeated dose QD, 140 mg (n = 3), mean ± SD
[7] = repeated dose QD, 180 mg (n = 3), mean ± SD
[8] = single dose, 30 mg (n = 2), mean
[9] = single dose, 60 mg (n = 3), mean ± SD
[10] = single dose, 100 mg (n = 3), mean ± SD
[11] = single dose, 140 mg (n = 3), mean ± SD
[12] = single dose, 180 mg (n = 3), mean ± SD

For CNC(=O)n1ccc2cc(Oc3ccnc(NC(=O)c4ccc(C5CCN(CCO)CC5)cc4)c3)c(OCCOC)cc21 [E7090], the “TEAE‐related dose interruption: decreased neutrophil count” value ([1]; in vivo) was 1 n, the “TEAE‐related dose interruption: nasopharyngitis” value ([1]; in vivo) was 1 n and the “TEAE‐related dose interruption: nausea” value ([1]; in vivo) was 3 n. The “TEAE‐related dose interruption: vomiting” value ([1]; in vivo) was 2 n, the “Number of patients with SAE” value ([1]; of 24 patients treated) was “three” and the “Plasma concentrations at 72 hours after dosing” value (Phase I pharmacokinetics; 1‐16‐mg cohorts) was “below the limit of quantification”. For the same molecule, the “AUC(0‐t)” value (Phase I pharmacokinetics; [3]) was 162 ng·h/mL, the C avg (Phase I pharmacokinetics; [3]) was 7 ng/mL and the C max (Phase I pharmacokinetics; [3]) was 13 ng/mL. The C min (Phase I pharmacokinetics; [3]) was 5 ng/mL, the T max (Phase I pharmacokinetics; repeated dose QD, 30 mg (n = 2)) was 4 (3‐5) h and the “AUC(0‐t)” value (Phase I pharmacokinetics; [4]) was 507 ^a h × ng/mL. For the same molecule, the C avg (Phase I pharmacokinetics; [4]) was 21 ^a ng/mL, the C max (Phase I pharmacokinetics; [4]) was 51 ^a ng/mL and the C min (Phase I pharmacokinetics; [4]) was 11 ^a ng/mL. The T max (Phase I pharmacokinetics; repeated dose QD, 60 mg (n = 2)) was 3 (2‐3) ^a h, the “AUC(0‐t)” value (Phase I pharmacokinetics; [5]) was 1340 ± 437 ng·h/mL and the C avg (Phase I pharmacokinetics; [5]) was 56 ± 18 ng/mL. For the same molecule, the C max (Phase I pharmacokinetics; [5]) was 116 ± 4 ng/mL, the C min (Phase I pharmacokinetics; [5]) was 22 ± 9 ng/mL and the T max (Phase I pharmacokinetics; repeated dose QD, 100 mg (n = 3)) was 3 (2‐5) h. The “AUC(0‐t)” value (Phase I pharmacokinetics; [6]) was 4700 ± 3380 ng·h/mL, the C avg (Phase I pharmacokinetics; [6]) was 196 ± 141 ng/mL and the C max (Phase I pharmacokinetics; [6]) was 372 ± 173 ng/mL. For the same molecule, the C min (Phase I pharmacokinetics; [6]) was 117 ± 116 ng/mL, the T max (Phase I pharmacokinetics; repeated dose QD, 140 mg (n = 3)) was 5 (3‐5) h and the “AUC(0‐t)” value (Phase I pharmacokinetics; [7]) was 3860 ± 764 ng·h/mL. For the same molecule, the C avg (Phase I pharmacokinetics; [7]) was 161 ± 32 ng/mL, the C max (Phase I pharmacokinetics; [7]) was 337 ± 60 ng/mL and the C min (Phase I pharmacokinetics; [7]) was 65 ± 19 ng/mL. The T max (Phase I pharmacokinetics; repeated dose QD, 180 mg (n = 3)) was 5 (3‐5) h, the “AUC(0‐inf)” value (Phase I pharmacokinetics; [8]) was 239 ng·h/mL and the “AUC(0‐t)” value (Phase I pharmacokinetics; [8]) was 222 ng·h/mL. The C max (Phase I pharmacokinetics; [8]) was 28 ng/mL, the CL/F (Phase I pharmacokinetics; [8]) was 127 L/h and the “T 1/2” value (Phase I pharmacokinetics; [8]) was 23 h. For the same molecule, the Vz/F (Phase I pharmacokinetics; [8]) was 4180 L, the T max (Phase I pharmacokinetics; single dose, 30 mg (n = 2)) was 3 (1‐5) h and the “AUC(0‐inf)” value (Phase I pharmacokinetics; [9]) was 554 ± 247 ng·h/mL. The “AUC(0‐t)” value (Phase I pharmacokinetics; [9]) was 533 ± 257 ng·h/mL, the C max (Phase I pharmacokinetics; [9]) was 39 ± 5 ng/mL and the CL/F (Phase I pharmacokinetics; [9]) was 121 ± 43 L/h. For the same molecule, the “T 1/2” value (Phase I pharmacokinetics; [9]) was 23 ± 8 h, the Vz/F (Phase I pharmacokinetics; [9]) was 3790 ± 1240 L and the T max (Phase I pharmacokinetics; single dose, 60 mg (n = 3)) was 3 (3‐5) h. The “AUC(0‐inf)” value (Phase I pharmacokinetics; [10]) was 1120 ± 479 ng·h/mL, the “AUC(0‐t)” value (Phase I pharmacokinetics; [10]) was 1080 ± 474 ng·h/mL and the C max (Phase I pharmacokinetics; [10]) was 86 ± 31 ng/mL. For the same molecule, the CL/F (Phase I pharmacokinetics; [10]) was 103 ± 48 L/h, the “T 1/2” value (Phase I pharmacokinetics; [10]) was 15 ± 2 h and the Vz/F (Phase I pharmacokinetics; [10]) was 2310 ± 1360 L. For the same molecule, the T max (Phase I pharmacokinetics; single dose, 100 mg (n = 3)) was 5 (3‐5) h, the “AUC(0‐inf)” value (Phase I pharmacokinetics; [11]) was 4050 ± 3340 ng·h/mL and the “AUC(0‐t)” value (Phase I pharmacokinetics; [11]) was 3960 ± 3230 ng·h/mL. The C max (Phase I pharmacokinetics; [11]) was 227 ± 118 ng/mL, the CL/F (Phase I pharmacokinetics; [11]) was 59 ± 50 L/h and the “T 1/2” value (Phase I pharmacokinetics; [11]) was 27 ± 12 h. The Vz/F (Phase I pharmacokinetics; [11]) was 1670 ± 617 L, the T max (Phase I pharmacokinetics; single dose, 140 mg (n = 3)) was 5 (3‐5) h and the “AUC(0‐inf)” value (Phase I pharmacokinetics; [12]) was 2610 ± 921 ng·h/mL. For the same molecule, the “AUC(0‐t)” value (Phase I pharmacokinetics; [12]) was 2570 ± 933 ng·h/mL, the C max (Phase I pharmacokinetics; [12]) was 154 ± 38 ng/mL and the CL/F (Phase I pharmacokinetics; [12]) was 74 ± 22 L/h. For the same molecule, the “T 1/2” value (Phase I pharmacokinetics; [12]) was 24 ± 10 h, the Vz/F (Phase I pharmacokinetics; [12]) was 2550 ± 1550 L and the T max (Phase I pharmacokinetics; single dose, 180 mg (n = 3)) was 2 (2‐5) h. The “C max and AUC(0‐ t ) versus dose” value (Phase I pharmacokinetics; up to 180 mg) was “Dose‐dependent increases”, the “Doses with sufficient FGFR pathway inhibition” value (FGFR pathway) was no less than 100 mg and the “Antitumor activity in cholangiocarcinoma with FGFR2 fusion” value (advanced solid tumors; 30‐mg cohort) was “did not show potent antitumor activity”. The “Reduction in diameter of the target lesion” value (advanced solid tumors; 180‐mg cohort, gastric cancer with FGFR2 amplification, cycle 3 day 1, from 38 to 11 mm) was 71%, the “Phosphorylation of downstream molecules including FRS2α, ERK1/2, and AKT” value (FGFR) was “inhibited phosphorylation” and the Survival effect [2] was “significantly prolonged survival effect”.
